Measurements published in paper PMC5525105 (ACS Chemical Biology, 2017).

T1: rGBA (Homo sapiens, UniProt P04062, R534H)
T1 sequence (P04062 40-536 R534H): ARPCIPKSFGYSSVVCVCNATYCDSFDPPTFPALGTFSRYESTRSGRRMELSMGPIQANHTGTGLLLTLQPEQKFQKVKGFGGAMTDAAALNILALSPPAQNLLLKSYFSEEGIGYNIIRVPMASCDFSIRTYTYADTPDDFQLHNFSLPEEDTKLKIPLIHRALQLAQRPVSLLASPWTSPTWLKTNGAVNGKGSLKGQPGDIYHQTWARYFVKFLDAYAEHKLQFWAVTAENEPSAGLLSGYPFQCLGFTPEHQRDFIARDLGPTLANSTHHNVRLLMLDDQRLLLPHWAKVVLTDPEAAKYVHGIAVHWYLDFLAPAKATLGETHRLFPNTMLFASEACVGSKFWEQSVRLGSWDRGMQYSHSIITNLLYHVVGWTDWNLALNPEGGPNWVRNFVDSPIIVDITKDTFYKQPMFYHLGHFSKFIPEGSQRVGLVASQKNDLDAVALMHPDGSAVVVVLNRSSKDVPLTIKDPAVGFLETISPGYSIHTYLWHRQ

T2: wild-type GBA (Homo sapiens, UniProt P04062)
T2 sequence (P04062 40-536): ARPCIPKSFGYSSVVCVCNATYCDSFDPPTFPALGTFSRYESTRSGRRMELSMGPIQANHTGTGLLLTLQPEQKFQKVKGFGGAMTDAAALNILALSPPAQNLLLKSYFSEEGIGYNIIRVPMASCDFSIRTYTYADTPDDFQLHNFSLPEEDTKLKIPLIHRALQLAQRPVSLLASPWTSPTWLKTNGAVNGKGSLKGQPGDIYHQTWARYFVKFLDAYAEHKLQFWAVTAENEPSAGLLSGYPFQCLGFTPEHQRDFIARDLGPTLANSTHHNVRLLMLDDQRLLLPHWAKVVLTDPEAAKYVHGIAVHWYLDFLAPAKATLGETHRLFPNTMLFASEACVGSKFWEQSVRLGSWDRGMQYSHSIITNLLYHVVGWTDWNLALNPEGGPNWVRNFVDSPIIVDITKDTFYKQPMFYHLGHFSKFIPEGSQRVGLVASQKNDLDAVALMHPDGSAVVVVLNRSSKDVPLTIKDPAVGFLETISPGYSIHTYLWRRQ


Experiments:
[1] = target: T1, rGBA; assay: Thermal stability of rGBA by tryptophan fluorescence decay; type: binding
[2] = test system: GBA L444P mutant; details: mice, oral administration; cited from earlier work
[3] = test system: GBA; details: neutral pH; cited from earlier work
[4] = test system: wild-type and N370S GBA; assay: In situ treatment of fibroblasts with IFG 1 or fluoro 3 for 12 days; type: cell-based, human; details: wild-type and homozygous N370S GBA fibroblasts
[5] = target: T1, rGBA; assay: Limited proteolysis of rGBA with trypsin; details: for rGBA remaining intact after tryptic digestion: 90 min of incubation with trypsin
[6] = target: T2, wild-type GBA; assay: In situ stabilization of GBA in wild-type fibroblasts; type: cell-based; details: wild-type cells, 100 nM ABP 5 or 100 μM leupeptin, up to 12 days
In short: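 Confluent wild-type skin fibroblasts were cultured 0–12 days with 100 nM red β-epoxide probe, 100 μM leupeptin, or both, with medium refreshed […]. Lysates were made in pH 6.5 phosphate/Triton with protease inhibitors. Without in situ probe, 10 μg protein was labeled 1 h at 37 °C with 100 nM green probe at pH 5.2. Analysis was SDS-PAGE fluorescence, Coomassie staining and anti-GBA (8E4) western blot, then densitometry.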

[7] = target: T1, rGBA; assay: Tryptophan emission fluorescence spectra of rGBA; details: λEX 295 nm, pH 7.4, free or in complex with inhibitor
[8] = Time-dependent decay of rGBA activity at 37 °C; type: physicochemical
[9] = Thermal unfolding of free rGBA by circular dichroism; type: physicochemical; details: circular dichroism 222 nm

| Molecule | increase of Tm of rGBA ([1]; pH 5.2, saturating inhibitor concentration) | increase of GBA L444P mutant activity [2] | increase in thermal stability of GBA [3] [°C] | concentration at which stabilizing effect became evident [4] | concentration of maximal stabilizing effect ([4]; highest concentration tested) [µM] | rGBA remaining intact after tryptic digestion [5] [%] | stabilization of GBA [6] | Tm of rGBA ([1]; pH 5.2, no inhibitor) [°C] | maximum emission of rGBA tryptophan fluorescence [7] [nm] | activity of rGBA over time ([8]; pH 5.2, 37 °C) | half-life of rGBA activity ([8]; pH 7.4, 37 °C, residual activity measured at pH 5.2) [min] | sensitivity of rGBA to tryptic digestion over 90 min ([5]; pH 5.2, trypsin/rGBA 1/10 (w/w)) | rGBA degraded by trypsin within 60 min ([5]; pH 7.4, trypsin/rGBA 1/10 (w/w)) | apparent Tm ([9]; pH 5.2) [°C] | apparent Tm ([9]; pH 7.4) [°C] |
| --- | --- | --- | --- | --- | --- | --- | --- | --- | --- | --- | --- | --- | --- | --- | --- |
| OC[C@H]1CNC[C@@H](O)[C@@H]1O [IFG 1, isofagomine] | +5.6 °C | up to 5 fold | 8.7 | greater than 10 μM | 100 | 50 |  |  |  |  |  |  |  |  |  |
| CC(=O)N[C@@H](CC(C)C)C(=O)N[C@@H](CC(C)C)C(=O)N[C@H](C=O)CCCNC(=N)N [leupeptin] |  |  |  |  |  |  | about 3 fold |  |  |  |  |  |  |  |  |
| rGBA: purified recombinant glucocerebrosidase (imiglucerase) from Genzyme (protein, UniProt P04062 40-536, looked up, variant R495H, imiglucerase) Lysosomal acid …: ARPCIPKSFGYSSVVCVCNATYCDSFDPPTFPALGTFSRYESTRSGRRMELSMGPIQANHTGTGLLLTLQPEQKFQKVKGFGGAMTDAAALNILALSPPAQNLLLKSYFSEEGIGYNIIRVPMASCDFSIRTYTYADTPDDFQLHNFSLPEEDTKLKIPLIHRALQLAQRPVSLLASPWTSPTWLKTNGAVNGKGSLKGQPGDIYHQTWARYFVKFLDAYAEHKLQFWAVTAENEPSAGLLSGYPFQCLGFTPEHQRDFIARDLGPTLANSTHHNVRLLMLDDQRLLLPHWAKVVLTDPEAAKYVHGIAVHWYLDFLAPAKATLGETHRLFPNTMLFASEACVGSKFWEQSVRLGSWDRGMQYSHSIITNLLYHVVGWTDWNLALNPEGGPNWVRNFVDSPIIVDITKDTFYKQPMFYHLGHFSKFIPEGSQRVGLVASQKNDLDAVALMHPDGSAVVVVLNRSSKDVPLTIKDPAVGFLETISPGYSIHTYLWHRQ |  |  |  |  |  | ~10 |  | 55.2 | 336.5 | preserved | 30 | shows resistance to tryptic digestion | about 40% | 61 | 57 |
